Results as given in ChEMBL document CHEMBL1914335, “Identification of a potent and selective σ₁ receptor agonist potentiating NGF-induced neurite outgrowth in PC12 cells” (Bioorg Med Chem, 2011).
pKi: −log10 of the molar value. Active and inactive are the calls of the source. The rule behind the calls is not given here.

Columns and labels:
Cavia porcellus = species: Cavia porcellus; assay: Selectivity ratio of Ki for sigma2 receptor in guinea pig brain membrane to Ki for sigma1 receptor in guinea pig brain membrane; assay type: cell membranes
In short: (§1)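 For σ2, membranes (360 µg protein) incubated at rt for 120 min with 3 nM [3H]DTG plus 0.4 µM (+)-SKF10,047, with nine test concentrations in 50 mM Tris-HCl pH 8.0; nonspecific binding with 5 µM DTG. For σ1, 3 nM [3H]-(+)-pentazocine, 150 min at 37 °C, pH 7.4, haloperidol 10 µM. Both read by filtration and scintillation counting; Ki values derived.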

[1] = molecular target: Mu-type opioid receptor (Cavia porcellus) (UniProt P97266); assay: Displacement of [3H]-DAMGO from mu opioid receptor in guinea pig brain membrane assessed as residual binding at 1 uM after 150 mins by liquid scintillation counting; assay type: cell membranes
In short: (§2)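 Guinea pig brain membranes (about 75 µg protein) incubated with 1 nM [3H]-DAMGO in 50 mM Tris, 8 mM MgCl2, 400 µM PMSF, pH 7.4, 150 min at 37 °C. Nonspecific binding with 10 µM naloxone. Filtration, then solid scintillator counting in triplicate. Residual binding taken at 1 µM test compound; otherwise IC50 from ≥6 concentrations, Ki by Cheng-Prusoff (Kd 0.57 nM).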

[2] = molecular target: Kappa-type opioid receptor (Cavia porcellus) (UniProt P41144); assay: Displacement of [3H]-U69593 from kappa opioid receptor in guinea pig brain membrane assessed as residual binding at 1 uM after 150 mins by liquid scintillation counting; assay type: cell membranes
In short: as §2, with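 “[3H]-U69,593” for “[3H]-DAMGO”, “MgCl2,” for “MgCl2, 400 µM PMSF,”, “unlabeled U69,593.” for “naloxone.”, “µM;” for “µM test compound;”, “0.69” for “0.57”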

[3] = molecular target: Sigma non-opioid intracellular receptor 1 (Cavia porcellus, UniProt Q60492); assay: Displacement of [3H]-(+)-pentazocine from sigma1 receptor in guinea pig brain membrane after 150 mins by liquid scintillation counting; assay type: cell membranes
In short: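 Membranes (500 µg protein) incubated with 3 nM [3H]-(+)-pentazocine and nine test concentrations in 50 mM Tris-HCl pH 7.4, 150 min at 37 °C. Nonspecific binding defined by 10 µM haloperidol. Samples filtered on PEI-presoaked GF/B filters and counted by liquid scintillation; Ki calculated from these curves.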

Sus scrofa = species: Sus scrofa; assay: Displacement of [3H]-(+)-MK-801 from NMDA receptor PCP binding site in pig brain cortex assessed as residual binding at 10 uM after 150 mins by scintillation counting
In short: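 Pig brain cortex membranes (about 100 µg protein) incubated with 2 nM [3H]-(+)-MK-801 in 5 mM Tris-acetate/1 mM EDTA pH 7.5, 150 min at rt. Nonspecific binding with 10 µM (+)-MK-801. Filtration, then solid scintillator counting. Residual binding measured at 10 µM test compound.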

[4] = Displacement of [3H]-DTG from sigma2 receptor in guinea pig brain membrane after 120 mins by liquid scintillation counting; assay type: cell membranes, Cavia porcellus; in short: as §1
[5] = molecular target: Sigma non-opioid intracellular receptor 1 (Rattus norvegicus) (UniProt Q9R0C9); assay: Agonist activity at sigma1 receptor in rat PC12 cells assessed as cells with increase in NGF-induced neurite outgrowth at 0.05 to 2.5 uM after 5 days by phase contrast microscopy; details: PC-12
[6] = molecular target: Sigma non-opioid intracellular receptor 1 (Rattus norvegicus) (UniProt Q9R0C9); assay: Agonist activity at sigma1 receptor in rat PC12 cells assessed as increase of NGF-induced neurite elongation at 0.05 uM after 5 days by phase contrast microscopy; assay type: functional, cell-based; details: PC-12
In short: (§3)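 Culture conditions match the neurite-outgrowth note: PC12 cells on poly-D-lysine coverslips with NGF 2.5 ng/mL ± drug for 5 days, BD-1063 at 5 µM final where used. Cells were then fixed in 4% PFA and imaged by phase contrast, six fields per coverslip. Neurite length was traced from cell body to tip, measured blind by two examiners; ≥3 independent experiments; mean ± SEM.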

[7] = molecular target: Sigma non-opioid intracellular receptor 1 (Rattus norvegicus) (UniProt Q9R0C9); assay: Agonist activity at sigma1 receptor in rat PC12 cells assessed as cells with increase in NGF-induced neurite outgrowth at 0.05 uM after 5 days by phase contrast microscopy; assay type: functional, cell-based; details: PC-12
In short: (§4)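 PC12 cells grown at 37 °C, 5% CO2 in RPMI with 5% FBS and 10% horse serum. Replated at 0.25 × 10^4 cells/cm2 on poly-D-lysine glass coverslips. After 24 h, switched to 0.5% HS medium with NGF 2.5 ng/mL ± drug, BD-1063 at 5 µM final where used. After 5 days, fixed in 4% PFA. Cells with ≥1 neurite at least one cell-body diameter long were scored blind by two examiners; ≥3 independent experiments.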

[8] = molecular target: Sigma non-opioid intracellular receptor 1 (Rattus norvegicus) (UniProt Q9R0C9); assay: Agonist activity at sigma1 receptor in rat PC12 cells assessed as cells with increase in NGF-induced neurite outgrowth at 0.25 uM after 5 days by phase contrast microscopy; assay type: functional, cell-based; details: PC-12; in short: as §4
[9] = molecular target: Sigma non-opioid intracellular receptor 1 (Rattus norvegicus) (UniProt Q9R0C9); assay: Agonist activity at sigma1 receptor in rat PC12 cells assessed as increase of NGF-induced neurite elongation at 0.25 uM after 5 days by phase contrast microscopy; assay type: functional, cell-based; details: PC-12; in short: as §3
[10] = molecular target: Sigma non-opioid intracellular receptor 1 (Rattus norvegicus) (UniProt Q9R0C9); assay: Agonist activity at sigma1 receptor in rat PC12 cells assessed as increase of NGF-induced neurite length at 2.5 uM after 5 days by phase contrast microscopy; assay type: functional, cell-based; details: PC-12; in short: as §3
[11] = molecular target: Sigma non-opioid intracellular receptor 1 (Rattus norvegicus) (UniProt Q9R0C9); assay: Agonist activity at sigma1 receptor in rat PC12 cells assessed as cells with increase in NGF-induced neurite outgrowth at 2.5 uM after 5 days by phase contrast microscopy; assay type: functional, cell-based; details: PC-12; in short: as §4
[12] = molecular target: Kappa-type opioid receptor (Cavia porcellus, UniProt P41144); assay: Displacement of [3H]-U69593 from kappa opioid receptor in guinea pig brain membrane after 150 mins by liquid scintillation counting; assay type: cell membranes
In short: as §2, with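 “[3H]-U69,593” for “[3H]-DAMGO”, “MgCl2,” for “MgCl2, 400 µM PMSF,”, “unlabeled U69,593.” for “naloxone.”, “µM;” for “µM test compound;”, “0.69” for “0.57”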

Mu-type opioid receptor = Mu-type opioid receptor (Cavia porcellus, UniProt P97266); assay: Displacement of [3H]-DAMGO from mu opioid receptor in guinea pig brain membrane after 150 mins by liquid scintillation counting; assay type: cell membranes; in short: as §2
PC-12 = assay: Cytotoxicity against rat PC12 cells; assay type: cell-based
HaCaT [13] = assay: Cytotoxicity against human HaCaT cells at 1x10'-8 to 1x10'-5 M after 72 hrs by MTT assay; assay type: cell-based
In short: (§5)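 HaCaT cells plated at 5000/well. After 24 h, exposed to 1 × 10^-8 to 1 × 10^-5 for 48 or 72 h at 37 °C, 5% CO2, in medium with 5% FBS or serum-free (N = 6 each). Viability was read as optical density in an MTT-based assay.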

HaCaT [14] = assay: Cytotoxicity against human HaCaT cells at 1x10'-8 to 1x10'-5 M after 48 hrs by MTT assay; assay type: cell-based; in short: as §5
[15] = molecular target: Sigma non-opioid intracellular receptor 1 (Rattus norvegicus) (UniProt Q9R0C9); assay: Agonist activity at sigma1 receptor in rat PC12 cells assessed as cells with increase in NGF-induced neurite outgrowth at 0.01 uM after 5 days by phase contrast microscopy; assay type: functional, cell-based; details: PC-12; in short: as §4
[16] = molecular target: Sigma non-opioid intracellular receptor 1 (Rattus norvegicus) (UniProt Q9R0C9); assay: Agonist activity at sigma1 receptor in rat PC12 cells assessed as cells with increase in NGF-induced neurite outgrowth at 0.25 uM after 5 days by phase contrast microscopy in presence of 5 uM sigma1 receptor antagonist BD-1063; assay type: functional, cell-based; details: PC-12; in short: as §4
[17] = molecular target: Sigma non-opioid intracellular receptor 1 (Rattus norvegicus) (UniProt Q9R0C9); assay: Agonist activity at sigma1 receptor in rat PC12 cells assessed as decrease in NGF-induced neurite elongation at 0.25 uM after 5 days by phase contrast microscopy in presence of 5 uM sigma1 receptor antagonist BD-1064 relative to compound alone; assay type: functional, cell-based; set-up: scale not given: the % may be the effect or the level left; details: PC-12, in the assay text read “BD-1063” for “BD-1064”; in short: as §3

Chain of Sigma non-opioid intracellular receptor 1 (Q60492 whole entry): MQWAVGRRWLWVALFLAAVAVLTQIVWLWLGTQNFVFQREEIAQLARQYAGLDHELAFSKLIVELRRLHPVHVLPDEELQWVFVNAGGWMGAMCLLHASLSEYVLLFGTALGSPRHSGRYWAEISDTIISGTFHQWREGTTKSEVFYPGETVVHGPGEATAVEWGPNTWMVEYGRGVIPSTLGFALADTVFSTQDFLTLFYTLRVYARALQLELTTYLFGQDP
Chain of Mu-type opioid receptor (P97266 whole entry): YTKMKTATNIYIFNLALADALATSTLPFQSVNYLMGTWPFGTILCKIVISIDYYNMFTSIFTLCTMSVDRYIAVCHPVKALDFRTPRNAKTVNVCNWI
Chain of Mu-type opioid receptor (Cavia porcellus) (P97266 whole entry): as above
Chain of Kappa-type opioid receptor (Cavia porcellus) (P41144 whole entry): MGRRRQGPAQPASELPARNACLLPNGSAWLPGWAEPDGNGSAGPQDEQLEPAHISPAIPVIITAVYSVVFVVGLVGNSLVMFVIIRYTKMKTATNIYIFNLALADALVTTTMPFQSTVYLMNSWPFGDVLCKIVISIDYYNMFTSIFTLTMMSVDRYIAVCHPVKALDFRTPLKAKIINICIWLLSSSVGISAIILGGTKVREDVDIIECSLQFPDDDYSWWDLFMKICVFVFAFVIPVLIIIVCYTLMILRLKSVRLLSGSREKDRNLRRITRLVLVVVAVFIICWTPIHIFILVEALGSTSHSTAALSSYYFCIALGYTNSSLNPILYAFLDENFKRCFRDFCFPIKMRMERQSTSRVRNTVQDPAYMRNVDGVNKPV
Chain of Kappa-type opioid receptor (P41144 whole entry): as above
Chain of Sigma non-opioid intracellular receptor 1 (Rattus norvegicus) (Q9R0C9 whole entry): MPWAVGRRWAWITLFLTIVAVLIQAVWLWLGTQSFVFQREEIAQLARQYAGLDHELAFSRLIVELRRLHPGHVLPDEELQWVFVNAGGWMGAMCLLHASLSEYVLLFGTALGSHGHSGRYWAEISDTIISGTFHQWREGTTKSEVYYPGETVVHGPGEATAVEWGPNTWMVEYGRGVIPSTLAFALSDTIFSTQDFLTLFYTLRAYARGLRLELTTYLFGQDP

Compound	Ratio Ki (Cavia porcellus)	Activity [1] [%]	Activity [2] [%]	pKi [3]	Activity (Sus scrofa) [%]	pKi [4]	also measured
C/C(=C\CN1CCCCC1)c1ccc2ccccc2c1	36.2	23	44	9.01	16	7.45	
COc1cccc(/C(C)=C/CN2CCCCC2)c1	3.2	21	22	7.04	0	6.53	
C/C(=C\CN1CCCCC1)c1ccc(-c2ccccc2)cc1	129	0	6	9.07	32	6.95	Activity [5]: inactive; Activity [6]: inactive; Activity [7]: inactive; Activity [8]: inactive; Activity [9]: inactive; Activity [10]: inactive; Activity [11]: inactive
COc1cccc(/C(C)=C/CN2CCOCC2)c1		46	10	< 6.00	20	< 6.00	
COc1cccc(/C(C)=C/CN(C)Cc2ccccc2)c1	16.3	49		8.00	8	6.79	pKi [12]: 6.52
COc1cccc(/C(C)=C/CN2CCC(Cc3ccccc3)CC2)c1	0.8	36		8.11	36	8.24	pKi [12]: 6.67
C/C(=C\CN(C)Cc1ccccc1)c1ccc(-c2ccccc2)cc1	12					7.12	
C/C(=C\CN1CCC(Cc2ccccc2)CC1)c1ccc2ccccc2c1	0.7	38	10	7.64	17	7.80	
COc1ccc(/C(C)=C/CN(C)Cc2ccccc2)cc1	29.5			8.28	27	6.81	pKi (Mu-type opioid receptor): 7.04; pKi [12]: 6.71
C/C(=C\CN(C)C)c1ccccc1		0	0	< 6.00	0	< 6.00	
C/C(=C\CN(C)Cc1ccccc1)c1ccc2ccccc2c1	111					6.06	
C/C(=C\CN1CCCCC1)c1ccccc1	0.4	19	0	6.34	0	6.72	
C/C(=C\CN1CCOCC1)c1ccccc1		12	3	< 6.00	19	< 6.00	
COc1ccc(/C(C)=C/CN2CCCCC2)cc1	10.6	36	14	7.85	0	6.83	
COc1ccc(/C(C)=C/CN2CCOCC2)cc1		0	8	< 6.00	10	< 6.00	
C/C(=C\CN1CCC(Cc2ccccc2)CC1)c1ccc(-c2ccccc2)cc1	2.6	0	10	8.15	17	7.74	
COc1ccc(/C(C)=C/CN2CCC(Cc3ccccc3)CC2)cc1	1.7			8.38	0	8.15	pKi (Mu-type opioid receptor): 6.83; pKi [12]: 6.80
CC(CCN1CCCCC1)c1ccc(-c2ccccc2)cc1.Cl (racemic)	147	0	36	9.15	25	6.99	Activity (PC-12): Non-toxic; Activity (HaCaT [13]): Non-toxic; Activity [9]: 131 µm; Activity (HaCaT [14]): Non-toxic; Activity [15]: 23.4%; Activity [16]: 18.6%; Activity [17]: 31%
C/C(=C\CN1CCOCC1)c1ccc(-c2ccccc2)cc1	33.3	52	10	7.94	69	6.41	
C/C(=C\CN(C)Cc1ccccc1)c1ccccc1	0.7			7.04	67	7.21	pKi (Mu-type opioid receptor): 6.92; pKi [12]: 6.36
C/C(=C\CN(C)C)c1ccc(-c2ccccc2)cc1	75.7					6.97	
COc1ccc(/C(C)=C/CN(C)C)cc1		10	20	6.09	0	< 6.00	
C/C(=C\CN1CCC(Cc2ccccc2)CC1)c1ccccc1	5.1			8.97	0	8.26	pKi (Mu-type opioid receptor): 6.82; pKi [12]: 6.72
C/C(=C\CN1CCOCC1)c1ccc2ccccc2c1	23.9	44	15	8.02	31	6.64	
COc1cccc(/C(C)=C/CN(C)C)c1		17	5	< 6.00	60	< 6.00	
O=C(OCCN1CCOCC1)C1(c2ccccc2)CCCCC1							Activity [15]: inactive; Activity [10]: inactive; Activity [11]: inactive
C/C(=C\CN(C)C)c1ccc2ccccc2c1	7.5					6.83	
